{
  "source": "paper PMC6146057",
  "about": "(ACS chemical neuroscience, 2018)",
  "key": {"[1]": {"target": "T1, rat M1 (Rattus norvegicus, UniProt P08482)", "T1 sequence (P08482 1-460)": "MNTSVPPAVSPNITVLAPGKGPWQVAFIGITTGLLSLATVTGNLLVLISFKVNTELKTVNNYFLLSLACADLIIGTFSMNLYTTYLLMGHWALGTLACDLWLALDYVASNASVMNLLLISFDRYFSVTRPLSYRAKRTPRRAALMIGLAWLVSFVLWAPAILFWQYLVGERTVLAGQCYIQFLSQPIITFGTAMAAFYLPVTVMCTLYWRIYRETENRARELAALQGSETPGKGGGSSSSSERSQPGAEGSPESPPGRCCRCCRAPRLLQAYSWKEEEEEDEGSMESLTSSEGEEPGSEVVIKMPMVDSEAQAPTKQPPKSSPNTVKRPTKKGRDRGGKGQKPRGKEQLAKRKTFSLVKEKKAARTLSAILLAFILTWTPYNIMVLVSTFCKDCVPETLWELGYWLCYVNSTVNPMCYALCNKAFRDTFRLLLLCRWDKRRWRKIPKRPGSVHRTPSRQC", "settings": "reported M1 PAMs with adverse effect liability; cited from earlier work"}, "[2]": {"target": "T2, M1 (Homo sapiens, UniProt P11229)", "T2 sequence (P11229 1-460)": "T1 sequence (P08482 1-460) with V5A, S254T, S309P, K320R, G337A, V413I", "settings": "cited from earlier work"}, "[3]": {"system": "layer V medial prefrontal cortex fEPSPs", "test": "Extracellular field electrophysiology in layer V prelimbic mPFC slices", "parameters": "species or system mouse", "in_short": "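Coronal prelimbic slices (400 μm) recovered in NMDG-HEPES solution (pH 7.3) for 8–10 min at 32 °C, then were perfused with ACSF at 2 mL/min and 30–32 °C. Layer V fEPSPs were evoked from layers II–III (200 μs, 0.05 Hz) or optically in ChR2-injected mice. Compound alone was bath-applied for 20 min. Alternatively, 10 μM compound was applied for 10 min, then with 3 μM OxoM for 10 min. Slope was measured 46–50 min after washout.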"}, "[4]": {"system": "rats", "test": "Contextual fear conditioning, risperidone-induced deficit", "format": "in vivo, rat", "settings": "3 mg/kg i.p. alone"}, "[5]": {"system": "mice", "settings": "cited from earlier work"}, "[6]": {"system": "rats", "settings": "cited from earlier work"}, "[7]": {"system": "layer V medial prefrontal cortex fEPSPs", "settings": "cited from earlier work"}, "[8]": {"target": "T2, M1", "test": "M1 PAM potency at increasing ACh concentration", "format": "cell-based", "settings": "read-out: M1 PAM potency"}},
  "note": "Positions count from the first letter of the chain named. Where two headings read alike, the source gives them in different places.",
  "data": [
    {"smiles": "COc1ccc(Cn2cc(C(=O)O)c(=O)c3ccccc32)cc1", "note": "[compound 1]", "values": [
      {"measurement": "Displacement of [3H]-NMS", "setting": "[1]", "value": "weak to significant displacement"}
    ]},
    {"smiles": "Cn1cc(-c2ccc(CN3Cc4ncccc4C3=O)c(F)c2)cn1", "note": "[VU0453595]", "values": [
      {"measurement": "potency at M1", "setting": "[2]", "value": "low micromolar range"}
    ]},
    {"smiles": "C[N+](C)(C)CCOC(N)=O", "note": "[carbachol, reference compound]", "values": [
      {"measurement": "LTD of layer V fEPSPs, agonist alone", "setting": "[3]; 10 μM, electrically evoked", "value": "does not induce a significant long-term depression"}
    ]},
    {"smiles": "Cc1nc2n(c(=O)c1CCN1CCC(c3noc4cc(F)ccc34)CC1)CCCC2", "note": "[risperidone, reference compound]", "values": [
      {"measurement": "Effect on acquisition of contextual fear conditioning", "setting": "[4]", "value": "deficits in acquisition of contextual fear conditioning"}
    ]},
    {"smiles": "Cn1cc(-c2ccc(Cn3cc(C(=O)N[C@H]4CCCC[C@@H]4O)c4c(F)cc(F)cc43)cn2)cn1", "note": "[VU6004256]", "values": [
      {"measurement": "Behavioral convulsions and cholinergic AEs", "setting": "[5]; rodents", "value": "devoid of behavioral convulsions and cholinergic AEs"}
    ]},
    {"smiles": "C[N+](C)(C)CC#CCN1CCCC1=O", "note": "[oxotremorine-M, reference compound]", "values": [
      {"measurement": "LTD of layer V fEPSPs, agonist alone", "setting": "[3]; 3 μM, optical stimulation of ventral hippocampal afferents", "value": "does not induce a significant LTD"}
    ]},
    {"smiles": "Cc1ccc(Cc2cc3c(=O)n([C@H]4CCCC[C@@H]4O)cnc3c3ccccc23)cn1", "note": "[compound 2]", "values": [
      {"measurement": "Efficacy in rat novel object recognition (NOR) model", "setting": "[6]", "value": "failed to show efficacy"},
      {"measurement": "Behavioral convulsions, Racine scale", "setting": "[5]; mice, develop rapidly and lasted 3 h", "value": "4/5"},
      {"measurement": "Agonist activity in the mouse PFC", "setting": "[7]", "value": "have agonist activity"},
      {"measurement": "Displacement of [3H]-NMS", "setting": "[1]", "value": "weak to significant displacement"}
    ]},
    {"smiles": "Cc1cc2c(cc1Cc1ccc(-c3cocn3)cc1)C(=O)N([C@H]1CCOC[C@@H]1O)C2", "note": "[PF-06827443]", "values": [
      {"measurement": "EC50", "setting": "[8]; ACh concentration increased to EC70", "value": "7 ± 1", "unit": "nM"},
      {"measurement": "EC50", "setting": "[8]; very low level of ACh (~EC9)", "value": "40 ± 6", "unit": "nM"},
      {"measurement": "Seizures in mice", "setting": "[5]; mice", "value": "induced seizures in mice"},
      {"measurement": "Agonist activity in the mouse PFC", "setting": "[7]", "value": "have agonist activity"},
      {"measurement": "Displacement of [3H]-NMS", "setting": "[1]", "value": "weak to significant displacement"}
    ]}
  ]
}
